A word on the GI50: it is the concentration at which growth is held to half of that of the control. Lower therefore signals greater sensitivity of the cells. The pIC50 is the IC50 on a negative log10 scale, so that one unit is a factor of ten. The AUC(0-t) is the area under the concentration-time curve up to a stated or last time point. A lower AUC(0-t) goes with less exposure.

pIC50: −log10 of the molar value. Activity calls are given as the source filed them. The rule behind the calls is not given here.

Data set [1] is described as follows: Growth inhibition of human U87 cells after 72 hrs by CellTiter-Glo assay. The data set is classed as functional, U-87MG ATCC. The settings on record: U-87 MG. The essentials:
(§1)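 Cells exposed to compound for 72 h, run within the same experiment as the 2-HG assay; total cellular ATP measured; concentration giving 50% growth inhibition (GI50) determined.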
(Cellular ATP, detected with luciferase, serves as a proxy for viable cell number.)

Data set [2] concerns Isocitrate dehydrogenase [NADP] cytoplasmic (Homo sapiens), O75874 [R132H]. The experiment in a line: Uncompetitive inhibition of IDH1 R132H mutant using NADPH as substrate by stopped-flow spectrophotometric analysis.
Isocitrate dehydrogenase [NADP] cytoplasmic (Homo sapiens), O75874 [R132H], sequence (O75874 whole entry R132H): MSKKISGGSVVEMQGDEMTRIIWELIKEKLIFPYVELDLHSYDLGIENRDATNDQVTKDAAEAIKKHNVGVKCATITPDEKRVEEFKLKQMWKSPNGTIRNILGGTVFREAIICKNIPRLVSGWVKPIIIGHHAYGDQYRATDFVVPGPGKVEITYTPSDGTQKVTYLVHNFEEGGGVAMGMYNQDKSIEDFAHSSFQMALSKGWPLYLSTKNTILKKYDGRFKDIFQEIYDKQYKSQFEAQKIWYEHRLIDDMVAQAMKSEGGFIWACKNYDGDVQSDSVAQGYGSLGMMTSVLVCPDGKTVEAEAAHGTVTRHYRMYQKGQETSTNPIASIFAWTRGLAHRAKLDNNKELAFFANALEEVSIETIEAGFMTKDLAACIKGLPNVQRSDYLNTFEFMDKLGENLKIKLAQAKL
The target of data set [3] is T1, Isocitrate dehydrogenase [NADP] cytoplasmic (Homo sapiens, UniProt O75874, R132H). Nature of the data set: Inhibition of IDH1 R132H mutant expressed in human U87 cells assessed as inhibition of 2-hydroxyglutarate production after 48 hrs by LC/MS analysis. The format is cell-based, U-87MG ATCC.
T1 sequence (O75874 2-414 R132H limits assumed): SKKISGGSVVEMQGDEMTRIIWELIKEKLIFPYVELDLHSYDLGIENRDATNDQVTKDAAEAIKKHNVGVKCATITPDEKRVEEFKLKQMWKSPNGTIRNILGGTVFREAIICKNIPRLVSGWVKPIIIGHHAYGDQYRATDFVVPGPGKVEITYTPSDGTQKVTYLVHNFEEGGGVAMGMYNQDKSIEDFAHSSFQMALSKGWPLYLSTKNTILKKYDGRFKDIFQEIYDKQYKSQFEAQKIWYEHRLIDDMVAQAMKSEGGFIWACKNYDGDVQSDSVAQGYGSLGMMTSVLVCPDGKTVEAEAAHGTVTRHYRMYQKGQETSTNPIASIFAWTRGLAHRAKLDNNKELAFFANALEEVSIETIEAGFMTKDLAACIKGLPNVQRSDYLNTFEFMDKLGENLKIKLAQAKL
Data set [4] relates to Isocitrate dehydrogenase [NADP] cytoplasmic (Homo sapiens), O75874 [R132H]. Nature of the data set: Reversible inhibition of IDH1 R132H mutant using alpha-ketoglutarate as substrate by stopped-flow spectrophotometric analysis.
Data set [5] addresses T2, Isocitrate dehydrogenase [NADP] cytoplasmic (Homo sapiens, UniProt O75874). The experiment in a line: Inhibition of wild type IDH1 using DL-isocitrate as substrate by resazurin-based fluorimetric analysis. Background: The colour change of resazurin is a common sign of viable cells or microbes.
The test system of data set [6] is HT-1080. The experiment in a line: Growth inhibition of human HT1080 cells after 72 hrs by CellTiter-Glo assay. The format is functional. The settings on record: HT-1080, 72 h. The method in brief: as §1
In data set [7] the target is T2, Isocitrate dehydrogenase [NADP] cytoplasmic. The experiment in a line: Inhibition of wild type IDH1 using DL-isocitrate as substrate by resazurin-based fluorimetric analysis relative to control.
In data set [8] the target is T1, Isocitrate dehydrogenase [NADP] cytoplasmic. The experiment in a line: Inhibition of IDH1 R132H mutant using alpha-ketoglutarate as substrate after 60 mins by resazurin-based fluorimetric analysis.
Data set [9] addresses T3, Isocitrate dehydrogenase [NADP] cytoplasmic (Homo sapiens, UniProt O75874, R132C). The experiment in a line: Inhibition of IDH1 R132C mutant using alpha-ketoglutarate as substrate after 60 mins by resazurin-based fluorimetric analysis.
The test system of data set [10] is Isocitrate dehydrogenase [NADP] cytoplasmic (Homo sapiens), O75874 [R132H]. The experiment in a line: Competitive inhibition of IDH1 R132H mutant using alpha-ketoglutarate as substrate by stopped-flow spectrophotometric analysis.
The target in data set [11] is T3, Isocitrate dehydrogenase [NADP] cytoplasmic. The experiment in a line: Inhibition of IDH1 R132C mutant endogenously expressing human HT1080 cells assessed as inhibition of 2-hydroxyglutarate production after 48 hrs by LC/MS analysis.
A short description of data set [12]: AUC (0 to 24 hrs) in mouse at 50 mg/kg, ip. The format is ADME, organism-based. The arrangement: time < 24 hr, dose 50 mg/kg, route intraperitoneal. To be noted: plasma. The essentials: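 Mouse given a single IP dose of 50 mg/kg; plasma exposure expressed as AUC0−24h.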
Data set [13] is described as follows: Fraction unbound in CD1 nude mouse plasma xenografted with human U87 cells expressing IDH1 R132H mutant at 150 mg/kg, ip administered BID for 1 day. The data set is classed as ADME, organism-based, U-87MG ATCC. On the set-up: dose 150 mg/kg, route intraperitoneal. (In general: Xenograft models place foreign cells or tissue in a host animal.)
Data set [14] can be described thus: Plasma protein binding in mouse by equilibrium dialysis method. The data set is classed as ADME, cell-free. To be noted: read-out: PPB (converted). The essentials: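 Mouse plasma protein binding measured by equilibrium dialysis.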
Data set [15] concerns Mus musculus. The experiment in a line: Inhibition of IDH1 R132H mutant in human U87 cells xenografted in CD1 nude mouse assessed as inhibition of 2-hydroxyglutarate production at 150 mg/kg, ip administered as single dose by LC/MS analysis relative to vehicle-treated control. The format is functional, U-87MG ATCC. The settings on record: route intraperitoneal. The method in brief:
(§2)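 Female nude mice bearing U87 R132H tumor xenografts dosed IP at 150 mg/kg in 0.5% MC/0.2% Tween 80, one dose or three BID doses; blood and tumor sampled at several time points; tumor 2-HG quantified by LC/MS/MS against vehicle-dosed animals.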

The nature of data set [16]: Hepatic extraction ratio in rat liver microsomes. To be noted: read-out: ERH. The format is ADME, Microsome. The essentials: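 Compound incubated with rat liver microsomes in vitro. Turnover in the incubation was used to estimate the hepatic extraction ratio. Human microsomes were run alongside.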
For data set [17], the system named is Mus musculus. The experiment in a line: Inhibition of IDH1 R132H mutant in human U87 cells xenografted in CD1 nude mouse assessed as inhibition of 2-hydroxyglutarate production at 150 mg/kg, ip administered BID by LC/MS analysis relative to vehicle-treated control. The format is functional, U-87MG ATCC. To be noted: route intraperitoneal. The method in brief:
as §2

T2 sequence (O75874 whole entry): as the sequence (O75874 whole entry R132H) above, with H132R counted along it
T3 sequence (O75874 2-414 R132C limits assumed): as the sequence (O75874 2-414 R132H limits assumed) above, with H131C counted along it

For `Cc1ccccc1C(C(=O)NC1CCCC1)N(C(=O)Cc1cccs1)c1cccc(F)c1` (configuration not stated), the concentration for 50% growth inhibition (GI50) in [1] and in data set [6] was over 20 µM in each case. Besides, the inhibition result in data set [2], in data set [4] and in data set [10] was “Active” in each case. Moreover, the negative-log IC50 (pIC50) in data set [3] was 6.24; in data set [5] it was 5.11; in [8], 7.05; in data set [9], 7.30; in data set [11] it was 6.41. In [7], this compound came in with an Imax of 32%.

As to `O=C(NC1CCCCC1)C(c1ccccc1)N(C(=O)Cc1cccs1)c1cccc(F)c1` (configuration not stated), the pIC50 in [8] is 7.10.

For the compound `O=C(NC1CCCCC1)[C@H](c1ccccc1)N(C(=O)Cc1cccs1)c1cccc(F)c1`, in [8], the pIC50 was 7.22.

Compound `O=C(NC1CCCCC1)[C@@H](c1ccccc1)N(C(=O)Cc1cccs1)c1cccc(F)c1` showed a pIC50 in data set [8] of under 4.96.

For `Cc1ccccc1C(C(=O)NC1CCCCC1)N(C(=O)CNC1CCCCC1)c1cccc(F)c1` (racemic), the pIC50 in data set [8] was 5.90.

`Cc1ccccc1C(C(=O)NC1CCCCC1)N(C(=O)CNc1ccccc1)c1cccc(F)c1` (racemic) gave a pIC50 in data set [8] of 7.22.

In [8], `Cc1ccccc1C(C(=O)NC1CCCCC1)N(C(=O)CN(C)c1ccccc1)c1cccc(F)c1` (racemic) showed a pIC50 of 7.30.

For the compound `Cc1ccccc1C(C(=O)NC1CCCCC1)N(C(=O)CN1CCCC1)c1cccc(F)c1` (racemic), the pIC50 in data set [8] is 5.79.

Regarding `Cc1ccccc1C(C(=O)NC1CCCCC1)N(C(=O)CN1CCOCC1)c1cccc(F)c1` (racemic), in data set [8], the pIC50 was 6.62.

`Cc1ccccc1C(C(=O)NC1CCCCC1)N(C(=O)CN1CCNCC1)c1cccc(F)c1` (racemic) had a pIC50 in [8] of 5.25.

In [8], `Cc1ccccc1C(C(=O)NC1CCCCC1)N(C(=O)CN1CCc2ccccc21)c1cccc(F)c1` (racemic) showed a pIC50 of 6.85.

For `Cc1ccccc1C(C(=O)NC1CCCCC1)N(C(=O)Cn1cccn1)c1cccc(F)c1` (racemic), the pIC50 in [8] was 6.38.

With `Cc1ccccc1C(C(=O)NC1CCCCC1)N(C(=O)Cn1cncn1)c1cccc(F)c1` (racemic), in data set [8], the pIC50 was 6.85.

In data set [12], `Cc1ccccc1C(C(=O)NC1CCCCC1)N(C(=O)Cn1ccnc1C)c1cccc(F)c1` (racemic) registered an AUC(0-t) at 24 h of 20800 ng·h/mL. For the same compound, the GI50 in [1] and in [6] was over 20 µM each time. For the same compound, the fraction unbound at 24 h in data set [13] came out at 0.043. Moreover, the pIC50 is under 4.00 in data set [5], 7.15 in data set [8], 6.80 in data set [9] and 6.32 in [11]. Further, in data set [14], the fraction unbound was 0.043. Besides, the Imax in [15] stood at 69%; in data set [17], 89.4%. The hepatic extraction ratio in data set [16] stood at 0.85.

For `Cc1ccccc1C(C(=O)NC1CCCCC1)N(C(=O)Cn1c(C)nc2ccccc21)c1cccc(F)c1` (racemic), the GI50 in data set [1] and in data set [6] was over 20 µM throughout. In addition, the pIC50 in [3] was 6.62; in [5], under 4.00; in data set [8], 7.10; in data set [9], 7.40; in data set [11] it was 6.96.

Regarding `Cc1ccccc1C(C(=O)NC1CCCCC1)N(C(=O)Cn1ccc2ccccc21)c1cccc(F)c1` (racemic), the GI50 in data set [1] and in [6] was over 20 µM in each case. For the same compound, the pIC50 in data set [3] was 6.43; in [5] it was under 4.00; in data set [8] it was 7.15; in [9] it was 7.40; in data set [11] it was 6.77.

Regarding `Cc1ccccc1C(C(=O)NC1CCCCC1)N(C(=O)Cc1cccs1)c1cccc(F)c1` (racemic), the GI50 in data set [1] and in data set [6] was over 20 µM throughout. Also, the pIC50 is 6.72 in data set [3]; 5.54 in data set [5]; 7.30 in data set [8]; 7.52 in data set [9]; 6.82 in data set [11]. The same compound came in with an Imax in data set [7] of 22%.

In [8], `Cc1ccccc1C(C(=O)NC1CCC1)N(C(=O)Cc1cccs1)c1cccc(F)c1` (racemic) gave a negative-log IC50 (pIC50) of 6.54.

As to `Cc1ccccc1C(C(=O)NC(C)(C)C)N(C(=O)Cc1cccs1)c1cccc(F)c1` (racemic), the pIC50 in data set [8] was 6.07.

For `Cc1ccccc1C(C(=O)NC1CC1)N(C(=O)Cc1cccs1)c1cccc(F)c1` (racemic), the pIC50 in data set [8] was 5.54.

Compound `Cc1ccccc1NC(=O)C(c1ccccc1C)N(C(=O)Cc1cccs1)c1cccc(F)c1` (racemic) had a pIC50 in data set [8] of 6.24.

In data set [8], `Cc1ccccc1C(C(=O)NCc1ccccc1)N(C(=O)Cc1cccs1)c1cccc(F)c1` (racemic) showed a pIC50 of 5.74.

In data set [8], `Cc1ccccc1C(C(=O)NC1CCOCC1)N(C(=O)Cc1cccs1)c1cccc(F)c1` (racemic) gave a pIC50 of 6.19.

In turn, `Cc1ccccc1C(C(=O)NC1CCNCC1)N(C(=O)Cc1cccs1)c1cccc(F)c1` (racemic) showed a pIC50 in data set [8] of 4.27.

Regarding `Cc1ccccc1C(C(=O)NC1CCCCC1)N(C(=O)Cc1cscn1)c1cccc(F)c1` (racemic), the GI50 in data set [1] and in data set [6] was over 20 µM throughout. The pIC50 in [3] was 6.54; in data set [5], 4.71; in data set [8], 7.00; in data set [9], 7.22; in [11], 6.66. The same compound displayed an Imax in data set [7] of 32%.

Take `Cc1ccccc1C(C(=O)NC1CCCCC1)N(C(=O)Cc1ccncc1)c1cccc(F)c1` (racemic): the GI50 in data set [1] and in [6] was over 20 µM throughout. For the same compound, the pIC50 was 6.68 in data set [3]; 4.71 in data set [5]; 7.30 in data set [8]; 7.30 in data set [9]; 6.59 in data set [11]. The compound also registered an Imax in data set [7] of 34%.

With `Cc1ccccc1C(C(=O)NC1CCCCC1)N(C(=O)Cc1c[nH]c2ccccc12)c1cccc(F)c1` (racemic), the GI50 in [1] is over 20 µM; in [6] it was over 3 µM. In addition, the pIC50 was 6.44 in data set [3]; 5.20 in data set [5]; 7.22 in data set [8]; 7.52 in data set [9]; 7.05 in [11]. The same compound gave an Imax in [7] of 39%.

The compound `Cc1ccccc1C(C(=O)NC1CCCCC1)N(C(=O)Cc1cncnc1)c1cccc(F)c1` (racemic) showed a pIC50 in data set [8] of 5.96.

With `Cc1ccccc1C(C(=O)NC1CCCCC1)N(C(=O)CCl)c1cccc(F)c1` (racemic), the pIC50 in data set [8] is 6.05.

In [8], `Cc1ccccc1C(C(=O)NC1CCCCC1)N(C(=O)CN)c1cccc(F)c1` (racemic) showed a negative logarithm of the IC50 (pIC50) of 5.11.

Turning to `Cc1ccccc1C(C(=O)NC1CCCCC1)N(C(=O)CNC1CC1)c1cccc(F)c1` (racemic), the pIC50 in data set [8] is 6.72.

The compound `Cc1ccccc1C(C(=O)NC1CCCCC1)N(C(=O)CNC1CCCC1)c1cccc(F)c1` (racemic) had a negative logarithm of the IC50 (pIC50) in data set [8] of 6.35.

`CC(C(=O)NC1CCCCC1)(c1ccccc1)N(C(=O)Cc1cccs1)c1cccc(F)c1` (racemic) had a pIC50 in [8] of 5.85.

In data set [8], `CN(C(=O)C(c1ccccc1)N(C(=O)Cc1cccs1)c1cccc(F)c1)C1CCCCC1` (racemic) gave a pIC50 of 5.44.

The compound `Cc1ccccc1C(CNC1CCCCC1)N(C(=O)Cc1cccs1)c1cccc(F)c1` (racemic) showed a pIC50 in data set [8] of under 4.00.

In the case of `Cc1ccccc1C(C(=O)NC1CCCCC1)N(CCc1cccs1)c1cccc(F)c1` (racemic), the pIC50 in [8] was under 4.00.

The values above are taken from ChEMBL document CHEMBL2176947, “Discovery of the First Potent Inhibitors of Mutant IDH1 That Lower Tumor 2-HG in Vivo” (ACS Med Chem Lett, 2012).
